Assay results reported in ChEMBL document CHEMBL1128294, “Farnesyl derivatives of rigid carboxylic acids-inhibitors of ras-dependent cell growth” (J Med Chem, 1995).
pEC50, pKi: −log10 of the molar value.

How the values were obtained:
[1] = biological target: Protein-S-isoprenylcysteine O-methyltransferase (Rattus norvegicus) (UniProt Q9WVM4); experiment: In vitro inhibition of Prenylated protein methyltransferase of rat brain cerebellar synaptosomes was assessed from the amount of [3H]-methyl esters formed in 15 min; format: subcellular
Method in brief: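 Compounds at 150 μM final were tested as methyl acceptors. Enzyme source was rat brain cerebellar synaptosomes (100 μg protein) with 25 μM [methyl-3H]AdoMet ([…]) as methyl donor. Read-out was [3H]methyl esters formed in 15 min, in quadruplicate, ±SEM. Detection limit about 3 pmol.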

[2] = biological target: Protein-S-isoprenylcysteine O-methyltransferase (Rattus norvegicus, UniProt Q9WVM4); experiment: Ability to inhibit prenylated protein methyltransferase (PPMTase) in cell free systems
Method in brief: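 PPMTase source: rat cerebellum synaptosomal membranes (100 μg protein). Substrate 50 μM AFC with 25 μM [methyl-3H]AdoMet, 37 °C for 15 min, with and without a range of inhibitor concentrations, run in duplicate. Activity with drug is expressed as percent of activity without drug, and Ki is derived from the inhibition curves.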

EJ [3] = experiment: The highest nontoxic concentration for human Ha-ras-transformed rat 1 (EJ) cells was determined by MTT staining method; format: functional
Method in brief: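 EJ (Ha-ras-transformed Rat1) cultures treated with compound were stained with MTT to detect live cells, with trypan blue also used to detect dead cells. The value reported is the highest concentration without toxicity.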

EJ [4] = experiment: Effective concentration required for 50% inhibition of growth of human Ha-ras-transformed rat 1 (EJ)cells; format: functional, cell-based
Method in brief: (§1)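 Ha-ras-transformed Rat1 (EJ) cells grown in DMEM/10% FCS with compound in 0.1% DMSO (vehicle controls 0.1% DMSO), 7-day cultures. Cell number by direct counting gives dose–response curves, and EC50 is the concentration giving 50% growth inhibition. Means of three to five determinations ±SD.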

EJ [5] = experiment: Effective concentration required for 50% inhibition of growth of human Ha-ras-transformed rat 1 (EJ)cells; not active at 200 uM; format: functional, cell-based; method in brief: as §1

Sequence of Protein-S-isoprenylcysteine O-methyltransferase (Q9WVM4 whole entry): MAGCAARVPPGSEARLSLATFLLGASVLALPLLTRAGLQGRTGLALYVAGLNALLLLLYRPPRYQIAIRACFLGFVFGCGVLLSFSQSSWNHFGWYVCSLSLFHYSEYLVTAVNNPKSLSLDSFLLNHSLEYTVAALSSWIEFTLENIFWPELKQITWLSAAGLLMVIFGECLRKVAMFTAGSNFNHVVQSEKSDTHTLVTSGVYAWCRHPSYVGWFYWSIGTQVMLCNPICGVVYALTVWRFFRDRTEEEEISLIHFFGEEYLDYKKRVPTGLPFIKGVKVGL
Sequence of Protein-S-isoprenylcysteine O-methyltransferase (Rattus norvegicus) (Q9WVM4 whole entry): as above

Amount formed [1] [pmol]	pKi [2]	Structure (SMILES)	Cytotoxic endpoint (EJ [3]) [µM]	pEC50 (EJ [4])	EC50 (EJ [5])
0.76	5.55	CC(C)=CCC/C(C)=C/CC/C(C)=C/CSc1ccccc1C(=O)O [SALIRASIB]	200	5.12	
52.5		CC(=O)N(C/C=C(\C)CC/C=C(\C)CCC=C(C)C)C(CS)C(=O)O (stereo not drawn)			
26.3		CCC(=O)SC/C=C(\C)CC/C=C(\C)CCC=C(C)C			
0.37	5.10	CC(C)=CCC/C(C)=C/CC/C(C)=C/CNc1ccc(Cl)c(C(=O)O)c1	200	4.51	
0.73	4.83	CC(C)=CCC/C(C)=C/CC/C(C)=C/CSc1ncccc1C(=O)O	200	3.90	
0.89	4.14	CC(C)=CCC/C(C)=C/CC/C(C)=C/CSc1ccc(N)cc1C(=O)O	25		Not Active
